Laboratory results published in publication PMC3063522 (Journal of agricultural and food chemistry, 2011).
In brackets after ≈: the same amount, converted by molar mass. Entries after “also recorded” stand apart in the source; their conditions may differ.

Legend:
Cytotoxicity [1] = format: cell-based; details: human, SK-MEL malignant melanoma cells
Procedure, shortened: (§1)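 Anti-proliferative assay run alongside four human tumour lines (SK-MEL, KB, BT-549, SK-OV-3) and two noncancerous kidney lines (Vero, LLC-PK11). Doxorubicin served as the positive control.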

Cytotoxicity [2] = format: cell-based; details: human, KB oral epidermal carcinoma cells
Procedure, shortened: as §1

Cytotoxicity [3] = format: cell-based; details: human, BT-549 breast ductal carcinoma cells
Procedure, shortened: as §1

Cytotoxicity [4] = format: cell-based; details: human, SK-OV-3 ovary carcinoma cells
Procedure, shortened: as §1

Cytotoxicity [5] = format: cell-based; details: African green monkey, Vero kidney fibroblasts
Procedure, shortened: as §1

Cytotoxicity [6] = format: cell-based; details: pig, LLC-PK11 kidney epithelial cells
Procedure, shortened: as §1

[7] = Cytotoxicity towards HL-60 cells in the antioxidant assay; format: cell-based; details: human, HL-60 promyelocytic leukemia cells
[8] = Cytotoxicity to RAW 264.7 cells in the iNOS assay; format: cell-based, mouse; details: mouse, RAW 264.7 macrophages
Phomopsis viticola = test: Antifungal broth dilution microbioassay, Phomopsis viticola; format: cell-based
Procedure, shortened: (§2)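 Broth microdilution adapted from the NCCLS M27-A yeast method for conidia-forming filamentous plant-pathogenic fungi. The commercial fungicide captan served as the internal standard in every assay. Means were compared by SAS analysis of variance with Fisher's protected LSD. For P. viticola and P. obscurans, activity was read at 120 and 144 h of incubation.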

Phomopsis obscurans = test: Antifungal broth dilution microbioassay, Phomopsis obscurans; format: cell-based
Procedure, shortened: as §2

mosquito larvae = test: Mosquito larvae toxicity bioassay; format: in vivo; details: Figure 4
Procedure, shortened: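 Larval toxicity bioassay, run in triplicate. Controls were untreated, DMSO-acetone carrier, and permethrin as the positive control.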

[9] = system: adult A. aegypti female mosquitoes; test: Adult mosquito topical toxicity assay; format: in vivo; details: topical, 3.12 μg per insect; acetone/DMSO control gave 5.8±1.8%
Botrytis cinerea = test: Antifungal broth dilution microbioassay, Botrytis cinerea; format: cell-based
Procedure, shortened: as §2

[10] = 120 and 144 h (from 120 to 144 h)
[11] = at the highest concentrations, Figure 2D

Q: What does the source list for `CC(C)=CCc1c(O)cc(/C=C/c2ccccc2)cc1O` [Compound 5, chiricanine A]?
A: IC50 (Cytotoxicity [1]): 20 µg/mL (≈ 71.3 µM); IC50 (Cytotoxicity [2]): > 25 µg/mL; IC50 (Cytotoxicity [3]): > 25 µg/mL; IC50 (Cytotoxicity [4]): > 25 µg/mL; IC50 (Cytotoxicity [5]): > 25 µg/mL; IC50 (Cytotoxicity [6]): 19.5 µg/mL (≈ 69.6 µM); IC50 [7]: 19 µg/mL (≈ 67.8 µM); IC50 [8]: 13 µg/mL (≈ 46.4 µM); Antifungal activity against P. viticola (Phomopsis viticola; 144 h of incubation): more fungicidal; Antifungal activity against P. obscurans (Phomopsis obscurans; [10]): highest levels of inhibition; Antifungal activity against P. obscurans (Phomopsis obscurans; 144 h of incubation): more fungicidal; also recorded: very high; Toxicity to mosquito larvae (mosquito larvae): significantly lower toxicity; Adult mosquito mortality rate ± SD [9]: 6.7±5.8%

Q: With `Oc1cccc(CCc2ccccc2)c1` [Compound 16] as the molecule, how does the IC50 (Cytotoxicity [1]) read?
A: Its IC50 is greater than 25 µg/mL.

Q: And the IC50 (Cytotoxicity [2])?
A: Its IC50 is greater than 25 µg/mL.

Q: And the IC50 (Cytotoxicity [3])?
A: Its IC50 is greater than 25 µg/mL.

Q: And the IC50 (Cytotoxicity [4])?
A: Its IC50 is greater than 25 µg/mL.

Q: What about the IC50 (Cytotoxicity [5]) of the same molecule?
A: The IC50 was greater than 25 µg/mL.

Q: What about the IC50 (Cytotoxicity [6]) of the same molecule?
A: Its IC50 is greater than 25 µg/mL.

Q: What about the IC50 [7] of the same molecule?
A: The IC50 was 17 µg/mL (≈ 85.7 µM).

Q: What about the IC50 [8] of the same molecule?
A: The IC50 was greater than 25 µg/mL.

Q: And the “Antifungal activity against P. viticola” value (Phomopsis viticola; 144 h of incubation)?
A: Its value is “statistically higher activity compared to 14”.

Q: And the “Antifungal activity against P. viticola” value (Phomopsis viticola; [11])?
A: Its value is “appreciable activity”.

Q: And the “Toxicity to mosquito larvae” value (mosquito larvae)?
A: Its value is “highest activity; also recorded: very low compared to the positive control permethrin”.

Q: What does the source list for `Oc1ccc(/C=C/c2cccc(O)c2)cc1` [Compound 15, trans-3,4′-dihydroxystilbene]?
A: IC50 (Cytotoxicity [1]): > 25 µg/mL; IC50 (Cytotoxicity [2]): > 25 µg/mL; IC50 (Cytotoxicity [3]): > 25 µg/mL; IC50 (Cytotoxicity [4]): > 25 µg/mL; IC50 (Cytotoxicity [5]): 19.5 µg/mL (≈ 91.9 µM); IC50 (Cytotoxicity [6]): 12 µg/mL (≈ 56.5 µM); IC50 [7]: 4 µg/mL (≈ 18.8 µM); IC50 [8]: > 25 µg/mL

Q: For `Oc1cccc(/C=C/c2ccccc2)c1` [Compound 14], which IC50 (Cytotoxicity [1]) is on record?
A: Its IC50 is greater than 25 µg/mL.

Q: And the IC50 (Cytotoxicity [2])?
A: Its IC50 is greater than 25 µg/mL.

Q: What about the IC50 (Cytotoxicity [3]) of the same molecule?
A: Its IC50 is greater than 25 µg/mL.

Q: And the IC50 (Cytotoxicity [4])?
A: Its IC50 is greater than 25 µg/mL.

Q: And the IC50 (Cytotoxicity [5])?
A: Its IC50 is greater than 25 µg/mL.

Q: And the IC50 (Cytotoxicity [6])?
A: The IC50 was greater than 25 µg/mL.

Q: And the IC50 [7]?
A: The IC50 was 19 µg/mL (≈ 96.8 µM).

Q: And the IC50 [8]?
A: Its IC50 is 22 µg/mL (≈ 112 µM).

Q: And the “Toxicity to mosquito larvae” value (mosquito larvae)?
A: Its value is “highest activity; also recorded: very low compared to the positive control permethrin”.

Q: Which results are given for `Oc1cc(O)cc(/C=C/c2ccccc2)c1` [Compound 11, pinosylvin]?
A: IC50 (Cytotoxicity [1]): 12.5 µg/mL (≈ 58.9 µM); IC50 (Cytotoxicity [2]): 13.8 µg/mL (≈ 65 µM); IC50 (Cytotoxicity [3]): 13 µg/mL (≈ 61.2 µM); IC50 (Cytotoxicity [4]): 17 µg/mL (≈ 80.1 µM); IC50 (Cytotoxicity [5]): 13 µg/mL (≈ 61.2 µM); IC50 (Cytotoxicity [6]): 10.5 µg/mL (≈ 49.5 µM); IC50 [7]: 18 µg/mL (≈ 84.8 µM); IC50 [8]: 10.5 µg/mL (≈ 49.5 µM); Antifungal activity against P. viticola (Phomopsis viticola; [11]): essentially inactive; Growth inhibition of B. cinerea (Botrytis cinerea; 48 h): minimal activity; Growth inhibition of B. cinerea (Botrytis cinerea; 72 h): no activity; Toxicity to mosquito larvae (mosquito larvae): significantly lower toxicity

Q: With `CC1(C)C=Cc2c(O)cc(/C=C/c3ccc(O)cc3)cc2O1` [Compound 10, arahypin-5] as the molecule, how does the IC50 (Cytotoxicity [1]) read?
A: Its IC50 is 17.5 µg/mL (≈ 59.5 µM).

Q: And the IC50 (Cytotoxicity [2])?
A: The IC50 was greater than 25 µg/mL.

Q: What about the IC50 (Cytotoxicity [3]) of the same molecule?
A: The IC50 was greater than 25 µg/mL.

Q: What about the IC50 (Cytotoxicity [4]) of the same molecule?
A: Its IC50 is greater than 25 µg/mL.

Q: What about the IC50 (Cytotoxicity [5]) of the same molecule?
A: The IC50 was greater than 25 µg/mL.

Q: And the IC50 (Cytotoxicity [6])?
A: The IC50 was 19.5 µg/mL (≈ 66.2 µM).

Q: And the IC50 [7]?
A: Its IC50 is 4.5 µg/mL (≈ 15.3 µM).

Q: What about the IC50 [8] of the same molecule?
A: Its IC50 is 16 µg/mL (≈ 54.4 µM).

Q: And the “Antifungal activity against P. viticola” value (Phomopsis viticola; 144 h of incubation)?
A: The value was “more fungicidal”.

Q: What about the “Antifungal activity against P. obscurans” value (Phomopsis obscurans; 144 h of incubation) of the same molecule?
A: The value was “more fungicidal”.

Q: What about the “Adult mosquito mortality rate ± SD” value [9] of the same molecule?
A: Its value is 5.8±1.8%.

Q: With `CC(C)/C=C/c1c(O)cc(/C=C/C2=CC(=O)OC2CC(=O)O)cc1O` (stereo not shown) [Compound 4, SB-1] as the molecule, how does the IC50 (Cytotoxicity [1]) read?
A: The IC50 was greater than 25 µg/mL.

Q: And the IC50 (Cytotoxicity [2])?
A: Its IC50 is greater than 25 µg/mL.

Q: And the IC50 (Cytotoxicity [3])?
A: The IC50 was greater than 25 µg/mL.

Q: What about the IC50 (Cytotoxicity [4]) of the same molecule?
A: The IC50 was greater than 25 µg/mL.

Q: And the IC50 (Cytotoxicity [5])?
A: Its IC50 is greater than 25 µg/mL.

Q: What about the IC50 (Cytotoxicity [6]) of the same molecule?
A: The IC50 was greater than 25 µg/mL.

Q: What about the IC50 [7] of the same molecule?
A: Its IC50 is greater than 25 µg/mL.

Q: And the IC50 [8]?
A: The IC50 was greater than 25 µg/mL.

Q: And the “Antifungal activity against P. obscurans” value (Phomopsis obscurans; [10])?
A: The value was “did not exhibit any activity”.

Q: With `C=C1C(=O)O[C@H]2[C@H]1CC/C(C)=C/CC[C@@]1(C)O[C@@H]21` [Parthenolide, reference compound] as the molecule, how does the IC50 [8] read?
A: The IC50 was 13.5 µg/mL (≈ 54.4 µM).

Q: With `COc1cc(/C=C/c2ccccc2)cc(OC)c1` [Compound 18] as the molecule, how does the IC50 (Cytotoxicity [1]) read?
A: The IC50 was greater than 25 µg/mL.

Q: What about the IC50 (Cytotoxicity [2]) of the same molecule?
A: Its IC50 is greater than 25 µg/mL.

Q: And the IC50 (Cytotoxicity [3])?
A: Its IC50 is greater than 25 µg/mL.

Q: And the IC50 (Cytotoxicity [4])?
A: The IC50 was greater than 25 µg/mL.

Q: What about the IC50 (Cytotoxicity [5]) of the same molecule?
A: The IC50 was greater than 25 µg/mL.

Q: What about the IC50 (Cytotoxicity [6]) of the same molecule?
A: Its IC50 is greater than 25 µg/mL.

Q: What about the IC50 [7] of the same molecule?
A: Its IC50 is greater than 25 µg/mL.

Q: What about the IC50 [8] of the same molecule?
A: Its IC50 is greater than 25 µg/mL.

Q: What about the “Toxicity to mosquito larvae” value (mosquito larvae) of the same molecule?
A: Its value is “highest activity; also recorded: very low compared to the positive control permethrin”.

Q: For `CC(C)(O)C(O)Cc1cc(/C=C/c2cc(O)cc(O)c2)ccc1O` (stereo not shown) [Compound 7, arahypin-2], which IC50 (Cytotoxicity [1]) is on record?
A: Its IC50 is greater than 25 µg/mL.

Q: And the IC50 (Cytotoxicity [2])?
A: Its IC50 is greater than 25 µg/mL.

Q: And the IC50 (Cytotoxicity [3])?
A: The IC50 was greater than 25 µg/mL.

Q: What about the IC50 (Cytotoxicity [4]) of the same molecule?
A: The IC50 was greater than 25 µg/mL.

Q: What about the IC50 (Cytotoxicity [5]) of the same molecule?
A: The IC50 was greater than 25 µg/mL.

Q: What about the IC50 (Cytotoxicity [6]) of the same molecule?
A: The IC50 was greater than 25 µg/mL.

Q: And the IC50 [7]?
A: Its IC50 is greater than 25 µg/mL.

Q: What about the IC50 [8] of the same molecule?
A: Its IC50 is greater than 25 µg/mL.

Q: What about the “Antifungal activity against P. obscurans” value (Phomopsis obscurans; [10]) of the same molecule?
A: The value was “highest levels of inhibition”.

Q: What about the “Antifungal activity against P. obscurans” value (Phomopsis obscurans; 120 h) of the same molecule?
A: The value was “very high”.

Q: And the “Antifungal activity against P. obscurans” value (Phomopsis obscurans; 144 h of incubation)?
A: The value was “extremely low”.

Q: And the “Adult mosquito mortality rate ± SD” value [9]?
A: The value was “marginally active”.

Q: With `Oc1ccc(/C=C/c2ccccc2)cc1O` [Compound 12] as the molecule, how does the IC50 (Cytotoxicity [1]) read?
A: Its IC50 is greater than 25 µg/mL.

Q: What about the IC50 (Cytotoxicity [2]) of the same molecule?
A: The IC50 was greater than 25 µg/mL.

Q: And the IC50 (Cytotoxicity [3])?
A: The IC50 was greater than 25 µg/mL.

Q: What about the IC50 (Cytotoxicity [4]) of the same molecule?
A: Its IC50 is greater than 25 µg/mL.

Q: What about the IC50 (Cytotoxicity [5]) of the same molecule?
A: Its IC50 is greater than 25 µg/mL.

Q: What about the IC50 (Cytotoxicity [6]) of the same molecule?
A: Its IC50 is greater than 25 µg/mL.

Q: And the IC50 [7]?
A: The IC50 was greater than 25 µg/mL.

Q: What about the IC50 [8] of the same molecule?
A: Its IC50 is greater than 25 µg/mL.

Q: What about the “Antifungal activity against P. viticola” value (Phomopsis viticola; [11]) of the same molecule?
A: The value was “essentially inactive”.

Q: And the “Growth inhibition of B. cinerea” value (Botrytis cinerea; 48 h)?
A: The value was “minimal activity”.

Q: What about the “Growth inhibition of B. cinerea” value (Botrytis cinerea; 72 h) of the same molecule?
A: The value was “no activity”.
